CSC inhib: cancer stem cell inhibition; cancer stem cell-like cells viability, luminescence; 300,000 compounds, 1.1% hits; inhibition, % at 7.5 µM; in the data active means inhibition above about 75%; tested in HMLE shEcad cells
T cruzi repl: blocks replication of Trypanosoma cruzi | T. cruzi beta-gal in NIH3T3, luminescence, 90 h | inhibition, % (no concentration beside the values) | 300,000 compounds, 1.4% hits | AID 1885;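 active means mean inhibition across valid replicates above about 55%, limit read from the data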;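 further: signal also drops with host cell toxicity which is not excluded here; 0% = plate median of DMSO wells and 100% = zero luminescence signal; higher percent means less beta-gal luminescence so fewer parasites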
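System: Mouse NIH/3T3 fibroblasts infected with β-gal-expressing T. cruzi Tulahuen C4 | Quantity: NIH/3T3 cells, 5,000 per well | Reagent: 5000 reporter trypomastigotes per well | Dosing: Compound pinned at 50 nL/well, DMSO | Schedule: 3 h host attachment, then at least 90 h co-culture | Detection: GalScreen luminescence, 60 min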
Beta cell apopt: blocks beta cell apoptosis | INS-1E cytokine-induced death, ATP luminescence, 48 h; percent of positive-control rescue, neutral wells zero | protection from apoptosis, % (concentration not given with the values) | 300,000 compounds, 0.8% hits | AID 435005;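 active means Every replicate reaches about 75%, or at least half do and their mean reaches it too, limit read from the data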;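 further: 0% = cytokine-treated negative control wells and 100% = positive control rescue; higher means more ATP so stronger rescue from cytokine killing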
WT yeast gro inh: growth inhibition of WT yeast, mitochondrial fusion screen. mitochondrial fusion phenotypic screen, WT strain. inhibition, % at 10 µM. 190,000 compounds, 2.1% hits; in the data active means inhibition above about 58%; tested in S. cerevisiae
Mot1-301 SUMO: SUMOylation pathway inhibition by Mot1-301 growth rescue; S. cerevisiae Mot1-301 growth rescue, ATP luminescence, 38.5C; percent above DMSO median, 100 means doubled; growth rescue, % at 18.8 µM; 320,000 compounds, 1% hits; AID 2716;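 active means every valid replicate shows activation above 250% relative to neutral control wells; inactive means the rest, any valid replicate at or below 250%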;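 further: OY570 slx delta 5 strain wells were the positive control but not used for scaling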
Efflux pump mplx: inhibitors of Candida antifungal efflux pumps expressed in yeast; S. cerevisiae Candida pump triplex, Nile Red efflux; inhibition, % at 10 µM; 330,000 compounds, 0.44% hits; AID 485275;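 active means plate passing quality check with inhibition over a set limit, or well fluorescence over plate mean plus 4 SD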;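 further: Nile Red retained in pooled yeast measured as flow cytometry median fluorescence; 0% = buffer negative control and 100% = Enniatin B positive control; higher means more Nile Red kept so more efflux inhibition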
* marks the source's active call; other numbers are inactive results; nt = not tested or not shown; ! = not active in a repeat. In the library only some 4.8% were active in any assay of this set; here they are far more common.

SMILES | CSC inhib | T cruzi repl | Beta cell apopt | WT yeast gro inh | Mot1-301 SUMO | Efflux pump mplx
COC(=O)C(NC(=O)CCc1c(C)nc2c(c(C)nn2-c2ccccc2)c1C)C(C)C (stereo unspecified) | -1 | 3 | -8 | nt | -30 | 0
CCCCCCN=CC1=C(O)C(C(=O)OC)C(C)(C)CC1=O (stereo unspecified) | -9 | 2 | -2 | 6 | -10 | 0
O=C(CSc1cccc[n+]1[O-])Nc1ccc2c(c1)OCO2 | -14 | -20 | 2 | -13 | 195 | 0
CC1=C(C(=O)OC2CCCCCCC2)C(c2cc3c(cc2Br)OCO3)CC(=O)N1 (stereo unspecified) | 118* | 8 | 16 | 9 | nt | 0
Nc1nc(Nc2ccccc2F)nc(NCc2ccco2)c1[N+](=O)[O-] | -13 | -12 | nt | nt | 304* | 0
CCOc1ccc(NC(=O)c2c(N)n(C)c(=O)[nH]c2=O)cc1 | -2 | -11 | -3 | nt | -2 | nt
O=C(O)Cc1ccc(NC(=O)C2CC=CCC2C(=O)O)cc1 (stereo unspecified) | -9 | -9 | -6 | 21 | 625* | 0
COc1cccc(NC(=O)CN(C)C(=O)/C=C/c2ccc3ccccc3n2)c1 | 21 | -4 | nt | nt | -7 | 0
COc1ccc(C(=O)OCC(=O)N2CCN(C(=O)c3ccco3)CC2)cc1OC | -5 | nt | -10 | nt | 5 | 0
C#CCN(C(=O)c1cc(COc2cccc(C(F)(F)F)c2)on1)C1CCCCC1 | 62 | 21 | 104* | nt | -4 | -3
O=C1[C@H]2[C@@H](c3ccc(Cl)cc3)N3C(=O)N(c4cccc(F)c4)C(=O)[C@@]3(Cc3ccc(Cl)cc3)[C@H]2C(=O)N1C1CCCCC1 | 16 | 61* | 21 | nt | -5 | 0
COc1ccc(-c2csc(-c3cccs3)n2)c(OC)c1 | nt | -18 | nt | 64 | -12 | 0
COC1OC(COC(=O)c2ccccc2)C(OC(=O)c2ccccc2)C1OC(=O)c1ccccc1 (stereo unspecified) | -7 | 7 | 3 | nt | -6 | 0
O=C(C[C@@H]1C/C=C\C[C@H](NC(=O)OCC2c3ccccc3-c3ccccc32)C(=O)O[C@H](c2ccccc2)CNC1=O)NCCO | 2 | nt | 8 | nt | -21 | 0
O=C1c2ccccc2S(=O)(=O)N1CCOc1ccc(F)cc1 | -3 | 0 | -2 | -3 | 26 | 0
Fc1ccc(SCCc2ccncc2)cc1 | -22 | 68*! | -10 | 21 | 115 | 0
CC(C)CCN(C(=O)Cc1ccc(Cl)c(Cl)c1)c1c(N)n(Cc2ccccc2)c(=O)[nH]c1=O | 48 | -4 | 36 | -1 | 125 | 0
CCc1sc(C(=O)Nc2cc(S(=O)(=O)N3CCOCC3)ccc2OC)cc1C | -12 | nt | -1 | nt | 3 | 0
Cc1cc(Br)ccc1NC(=O)CN(C)C(=O)c1ccc2ccccc2n1 | nt | nt | 8 | nt | -11 | 0
O=c1c2cn[nH]c2nc(SCc2ccccc2F)n1-c1ccc(Br)cc1 | 105* | -1 | 7 | 79* | 34 | 0
Cn1nccc1C(=O)NC(=S)Nc1cc(Cl)cc(Cl)c1 | nt | -4 | -7 | nt | 334* | 0
CC(/C=N/NC(=O)c1sc(N)nc1C)=C\c1ccccc1 | -9 | -2 | -8 | -9 | -3 | 0
O=C(NNc1cc(N2CCOCC2)nc(N2CCOCC2)n1)c1ccc(Cl)c(Cl)c1 | -4 | -15 | -5 | 1 | 7 | 0
O=C1NC[C@@H](Cc2cccc3ccccc23)N(CCCCC2CCCCC2)C1=O | 88* | -5 | 0 | nt | -5 | 0
O=C(Nc1ccc(N2CCOCC2)c(Cl)c1)c1ccc2c(c1)OCCO2 | 27 | 23 | -1 | 1 | 21 | 0
SMILES | CSC inhib | T cruzi repl | Beta cell apopt | WT yeast gro inh | Mot1-301 SUMO | Efflux pump mplx
COCCNC(=O)c1cccc(Nc2nc(-c3ccccc3)c3cc(Cl)ccc3n2)c1 | 42 | 20 | 3 | 61* | nt | 0
CCCc1ccc(-c2cc(C(=O)N/N=C/c3ccc([N+](=O)[O-])o3)c3ccccc3n2)cc1 | -14 | 61* | 12 | 63* | -16 | 0
COc1ccc(N(C)C(=O)C2CCN(S(=O)(=O)c3cccc4nonc34)CC2)c(OC)c1 | -8 | -1 | -3 | nt | -5 | 0
O=C(COC(=O)/C=C/c1ccccc1)NCCc1ccc(F)cc1 | -4 | nt | -7 | nt | 11 | 0
COc1cc2c(cc1NS(=O)(=O)N1CCCCC1)oc1ccccc12 | 25 | -9 | -5 | 80* | -3 | 0
Cc1cc(C)cc(CC(Cc2nc3ccccc3[nH]2)c2nc3ccccc3[nH]2)c1 (stereo unspecified) | 182* | 45 | 46 | 7 | 76 | 0
COc1ccc(-c2nc(N)n(C(=O)c3cccs3)n2)cc1 | -9 | -3 | 3 | -6 | 22 | 0
O=C(Nc1ccc(Nc2ccccc2)cc1)c1cc([N+](=O)[O-])ccc1Cl | 78* | 41 | 16 | nt | 106 | 0
Cc1cc(C)nc(NC(=NCCc2c[nH]c3ccccc23)NC(=O)Nc2ccc(Cl)cc2)n1 | 97* | 49 | 20 | 29 | -1 | 1
COc1ccc(NC(=O)CN2C(=O)C(C)SC(C)C2=O)c(OC)c1 (stereo unspecified) | -2 | 0 | -2 | -9 | 21 | 0
N/N=C/C(=N\Nc1ccc(Cl)cc1)C(=O)c1ccncc1 | 76* | 19 | -2 | nt | 47 | 0
COc1cc(NC(=S)NC(=O)c2ccccc2F)ccc1NC(=O)c1cccs1 | 12 | -1 | 0 | 8 | -14 | 0
Nn1c(Cc2cccc3ccccc23)nnc1SCCOc1ccc(Br)cc1 | 16 | 20 | -1 | 68* | 106 | -1
CC1=CC(C)(C)Nc2ccc(OS(=O)(=O)c3ccc(C)cc3)cc21 | 4 | 53 | 3 | 21 | -12 | 0
COc1ccc(N2CCN(c3ccc(C(=O)O)cc3[N+](=O)[O-])CC2)cc1 | -4 | 3 | 2 | nt | -15 | 0
N=c1ccn(Cc2ccccc2Cl)cc1 | -17 | -8 | nt | 4 | -10 | 0
C#CCOCCOCCOCCNc1nc(N2CCN(C(=O)CCCCCCCCCCNC(=O)[C@H]([C@@H](C)CC)n3cc(CCCCN=C(N)N)nn3)CC2)nc(N2CCN(C(=O)CCCCCCCCCCNC(=O)[C@H]([C@@H](C)CC)n3cc(CCCCN=C(N)N)nn3)CC2)n1 | -6 | nt | 99* | nt | -14 | 3
CN(CC(=O)Nc1ccccc1Sc1ccccc1)C1CCCCC1 | 40 | 8 | 7 | 76* | 6 | 0
CN1CCN(Cc2c(O)ccc3occ(C(=O)c4ccccc4)c23)CC1 | 6 | -15 | -6 | 11 | 5 | 0
CN(C(=O)c1cnc(N2CCN(c3ncccn3)CC2)c2ccccc12)c1ccc(Cl)cc1 | -7 | 10 | 3 | 46 | -14 | 0
COc1cccc(CNC(=O)CCC2CCCN(C/C=C/c3ccccc3OC)C2)c1 (stereo unspecified) | -1 | 66* | 0 | 8 | -6 | 0
Cc1nnc(NC(=O)c2ccccc2Br)s1 | -4 | -11 | -1 | 4 | 302* | 0
Cc1nn(Cc2ccccc2Cl)c(C)c1NC(=O)CCCn1nc([N+](=O)[O-])c(Cl)c1C | 6 | 71* | -5 | -6 | -4 | 0
Cc1c(NC(=S)SCc2ccccc2)c(=O)n(-c2ccccc2)n1C | -14 | -19 | nt | 5 | 2 | 0
Brc1ccc(-c2nnc(-c3ccccc3)c(N3CCSCC3)n2)cc1 | 1 | 26 | 2 | 63* | -16 | 0
